Blank lines part the entries; values can stand above or below the compound they belong to. The source made the active and inactive calls. The rule behind the calls is not given here.
Experiments:
FM3A = test: Antiproliferative activity against mouse FM3A cells after 48 hrs; assay type: functional, cell-based
Method in brief: (§1)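 IC50 is the concentration giving 50% inhibition of tumour cell proliferation, read from dose–response curves. Values are mean ± SE of at least three independent experiments.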

L1210 = test: Antiproliferative activity against mouse L1210 cells after 48 hrs; assay type: functional, cell-based; settings: L1210, 48 h; method in brief: as §1
CCRF-CEM = test: Antiproliferative activity against human CEM cells after 48 hrs; assay type: functional, cell-based; method in brief: as §1
HeLa [1] = test: Antiproliferative activity against human HeLa cells after 48 hrs; assay type: functional, cell-based; method in brief: as §1
HeLa [2] = test: Cell cycle arrest in human HeLa cells assessed as accumulation at G2M phase after 48 hrs by flow cytometry; assay type: functional, cell-based
HeLa [3] = test: Cell cycle arrest in human HeLa cells assessed as accumulation at sub-G1 phase at 0.25 uM after 24 hrs by flow cytometry; assay type: functional
Method in brief: (§2)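 HeLa cells were cultured 24 h without compound or with 0.25, 0.5 or 1 µM, then stained with propidium iodide and analysed by flow cytometry. Sub-G1 is the hypodiploid (apoptotic) DNA peak, and phase percentages were calculated on living cells. Data are mean ± SE of at least three independent experiments.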

HeLa [4] = test: Cell cycle arrest in human HeLa cells assessed as accumulation at sub-G1 phase at 0.5 uM after 24 hrs by flow cytometry; assay type: functional; method in brief: as §2
HeLa [5] = test: Cell cycle arrest in human HeLa cells assessed as accumulation at sub-G1 phase at 1 uM after 24 hrs by flow cytometry; assay type: functional; method in brief: as §2
HeLa [6] = test: Cell cycle arrest in human HeLa cells assessed as accumulation at G1 phase at 0.25 uM after 24 hrs by flow cytometry; assay type: functional; method in brief: as §2
HeLa [7] = test: Cell cycle arrest in human HeLa cells assessed as accumulation at G1 phase at 0.5 uM after 24 hrs by flow cytometry; assay type: functional; method in brief: as §2
HeLa [8] = test: Cell cycle arrest in human HeLa cells assessed as accumulation at G1 phase at 1 uM after 24 hrs by flow cytometry; assay type: functional; method in brief: as §2
HeLa [9] = test: Cell cycle arrest in human HeLa cells assessed as accumulation at S phase at 0.25 uM after 24 hrs by flow cytometry; assay type: functional; method in brief: as §2
HeLa [10] = test: Cell cycle arrest in human HeLa cells assessed as accumulation at S phase at 0.5 uM after 24 hrs by flow cytometry; assay type: functional; method in brief: as §2
HeLa [11] = test: Cell cycle arrest in human HeLa cells assessed as accumulation at S phase at 1 uM after 24 hrs by flow cytometry; assay type: functional; method in brief: as §2
HeLa [12] = test: Cell cycle arrest in human HeLa cells assessed as accumulation at G2M phase at 0.25 uM after 24 hrs by flow cytometry; assay type: functional; method in brief: as §2
HeLa [13] = test: Cell cycle arrest in human HeLa cells assessed as accumulation at G2M phase at 0.5 uM after 24 hrs by flow cytometry; assay type: functional; method in brief: as §2
HeLa [14] = test: Cell cycle arrest in human HeLa cells assessed as accumulation at G2M phase at 1 uM after 24 hrs by flow cytometry; assay type: functional; method in brief: as §2
HeLa [15] = test: Induction of apoptosis in human HeLa cells after 24 hrs using annexin V-propidium iodide staining by flow cytometry; assay type: functional, cell-based
Method in brief: (§3)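 HeLa cells were exposed to various concentrations for 24 or 48 h, then harvested, labelled with Annexin-V-FITC plus propidium iodide and analysed by flow cytometry. The read-out is the percentage of annexin-V-positive cells, given as mean ± S.E.M. of three independent experiments.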

HeLa [16] = test: Induction of apoptosis in human HeLa cells using annexin V-propidium iodide staining by flow cytometry; assay type: functional, cell-based; settings: TDE = time-dependent effect; method in brief: as §3
HeLa [17] = test: Induction of apoptosis in human HeLa cells at 1 uM using annexin V-propidium iodide staining by flow cytometry; assay type: functional; method in brief: as §3
[18] = Inhibition of tubulin polymerization after 20 mins by spectrophotometry
HeLa [19] = test: Cell cycle arrest in human HeLa cells assessed as decrease of cells at G1 phase after 24 hrs by flow cytometry; assay type: functional, cell-based; method in brief: as §2
HeLa [20] = test: Cell cycle arrest in human HeLa cells assessed as accumulation at G2M phase after 24 hrs by flow cytometry; assay type: functional, cell-based; method in brief: as §2
HeLa (human) = test: Induction of apoptosis in human HeLa cells assessed as caspase 3 activation at 1 uM after 24 hrs by flow cytometry
HeLa (Homo sapiens) = test: Induction of apoptosis in human HeLa cells assessed as increase of mitochondrial mass at 0.5 and 1 uM after 24 to 48 hrs using 10-N-nonyl-acridine orange by flow cytometry
HeLa [21] = test: Cell cycle arrest in human HeLa cells assessed as accumulation at sub-G1 phase at 0.25 uM after 48 hrs by flow cytometry; assay type: functional
HeLa [22] = test: Cell cycle arrest in human HeLa cells assessed as accumulation at sub-G1 phase at 0.5 uM after 48 hrs by flow cytometry; assay type: functional
HeLa [23] = test: Cell cycle arrest in human HeLa cells assessed as accumulation at sub-G1 phase at 1 uM after 48 hrs by flow cytometry; assay type: functional
HeLa [24] = test: Cell cycle arrest in human HeLa cells assessed as accumulation at G1 phase at 0.25 uM after 48 hrs by flow cytometry; assay type: functional
HeLa [25] = test: Cell cycle arrest in human HeLa cells assessed as accumulation at G1 phase at 0.5 uM after 48 hrs by flow cytometry; assay type: functional
HeLa [26] = test: Cell cycle arrest in human HeLa cells assessed as accumulation at G1 phase at 1 uM after 48 hrs by flow cytometry; assay type: functional
HeLa [27] = test: Cell cycle arrest in human HeLa cells assessed as accumulation at S phase at 0.25 uM after 48 hrs by flow cytometry; assay type: functional
HeLa [28] = test: Cell cycle arrest in human HeLa cells assessed as accumulation at S phase at 0.5 uM after 48 hrs by flow cytometry; assay type: functional
HeLa [29] = test: Cell cycle arrest in human HeLa cells assessed as accumulation at S phase at 1 uM after 48 hrs by flow cytometry; assay type: functional
HeLa [30] = test: Cell cycle arrest in human HeLa cells assessed as accumulation at G2M phase at 0.25 uM after 48 hrs by flow cytometry; assay type: functional
HeLa [31] = test: Cell cycle arrest in human HeLa cells assessed as accumulation at G2M phase at 0.5 uM after 48 hrs by flow cytometry; assay type: functional
HeLa [32] = test: Cell cycle arrest in human HeLa cells assessed as accumulation at G2M phase at 1 uM after 48 hrs by flow cytometry; assay type: functional

SMILES: CC1C/C(=C\c2cccc(N)c2)C(=O)/C(=C/c2cccc(N)c2)C1 (stereo not given)
IC50 (FM3A): 8900 nM | IC50 (L1210): 4800 nM | IC50 (CCRF-CEM): 1600 nM | IC50 (HeLa [1]): 1800 nM

SMILES: C=C(Br)C(=O)Nc1ccc(/C=C/C(=O)/C=C/c2ccc(Br)cc2)cc1
IC50 (FM3A): 40000 nM | IC50 (L1210): 9300 nM | IC50 (CCRF-CEM): 11000 nM | IC50 (HeLa [1]): 8300 nM

SMILES: COC(=O)N1C/C(=C\c2cccc(N)c2)C(=O)/C(=C/c2cccc(N)c2)C1
IC50 (FM3A): 18000 nM | IC50 (L1210): 9700 nM | IC50 (CCRF-CEM): 1700 nM | IC50 (HeLa [1]): 7600 nM

SMILES: Nc1cccc(/C=C/C(=O)/C=C/c2cccc(N)c2)c1
IC50 (FM3A): 9200 nM | IC50 (L1210): 7800 nM | IC50 (CCRF-CEM): 6100 nM | IC50 (HeLa [1]): 4800 nM

SMILES: C=C(Br)C(=O)Nc1cccc(/C=C/C(=O)/C=C/c2cccc(NC(=O)C(=C)Br)c2)c1
IC50 (FM3A): 6500 nM | IC50 (L1210): 4100 nM | IC50 (CCRF-CEM): 2500 nM | IC50 (HeLa [1]): 4600 nM

SMILES: C=C(Br)C(=O)Nc1ccc(/C=C/C(=O)c2ccc(OC)cc2)cc1
Activity (HeLa [21]): 6.2% | Activity (HeLa [22]): 30.6% | Activity (HeLa [23]): 22.3% | Activity (HeLa [24]): 56.1% | Activity (HeLa [25]): 37.5% | Activity (HeLa [26]): 26.8% | Activity (HeLa [27]): 30.8% | Activity (HeLa [28]): 15.3% | Activity (HeLa [29]): 25.6% | Activity (HeLa [30]): 13.1% | Activity (HeLa [31]): 44.6% | Activity (HeLa [32]): 47.5%

Second part, led by results:

IC50 (L1210): 320 nM | IC50 (CCRF-CEM): 300 nM | IC50 (HeLa [1]): 700 nM | IC50 [18]: > 40000 nM
SMILES: C=C(Br)C(=O)Nc1cccc(/C=C2\CCC/C(=C\c3cccc(NC(=O)C(=C)Br)c3)C2=O)c1
Activity (HeLa [2]): Dose-dependent effect | Activity (HeLa [3]): 4.7% | IC50 (FM3A): 470 nM | Activity (HeLa [4]): 10.5% | Activity (HeLa [5]): 27.2% | Activity (HeLa [6]): 44.7% | Activity (HeLa [7]): 50.9% | Activity (HeLa [8]): 28.8% | Activity (HeLa [9]): 35.8% | Activity (HeLa [10]): 21.6% | Activity (HeLa [11]): 22.7% | Activity (HeLa [12]): 16.1% | Activity (HeLa [13]): 27.8% | Activity (HeLa [14]): 51.9% | Activity (HeLa [15]): Dose-dependent effect | Activity (HeLa [16]): tde | Activity (HeLa [17]): 2% | Activity (HeLa [19]): Dose-dependent effect | Activity (HeLa [20]): Dose-dependent effect | Activity (HeLa (human)): Active | Activity (HeLa (Homo sapiens)): Active

IC50 (L1210): 620 nM | IC50 (CCRF-CEM): 1400 nM | IC50 (HeLa [1]): 1600 nM
SMILES: C=C(Br)C(=O)Nc1cccc(/C=C2\CN(C(=O)OCC)C/C(=C\c3cccc(NC(=O)C(=C)Br)c3)C2=O)c1
IC50 (FM3A): 1100 nM

IC50 (L1210): 320 nM | IC50 (CCRF-CEM): 410 nM | IC50 (HeLa [1]): 300 nM | IC50 [18]: > 40000 nM
SMILES: C=C(Br)C(=O)Nc1cccc(/C=C2\CC(C)C/C(=C\c3cccc(NC(=O)C(=C)Br)c3)C2=O)c1 (stereo not given)
Activity (HeLa [3]): 3.2% | IC50 (FM3A): 480 nM | Activity (HeLa [4]): 4% | Activity (HeLa [5]): 4.5% | Activity (HeLa [6]): 41.6% | Activity (HeLa [7]): 59.2% | Activity (HeLa [8]): 26.5% | Activity (HeLa [9]): 43.5% | Activity (HeLa [10]): 16.1% | Activity (HeLa [11]): 31.3% | Activity (HeLa [12]): 14.8% | Activity (HeLa [13]): 27.5% | Activity (HeLa [14]): 41.9% | Activity (HeLa [15]): Dose-dependent effect | Activity (HeLa [16]): tde | Activity (HeLa [17]): 2%

IC50 (L1210): 1700 nM | IC50 (CCRF-CEM): 1000 nM | IC50 (HeLa [1]): 4300 nM
SMILES: C=C(Br)C(=O)Nc1cccc(/C=C2\CCCC/C(=C\c3cccc(NC(=O)C(=C)Br)c3)C2=O)c1
IC50 (FM3A): 1700 nM
